Measurements of several laboratories.
Protocols differ between the studies behind these lines.
Target: Tyrosine-protein kinase TXK (TXK, Homo sapiens, UniProt P42681)
Residues used in one study (P42681 1-527): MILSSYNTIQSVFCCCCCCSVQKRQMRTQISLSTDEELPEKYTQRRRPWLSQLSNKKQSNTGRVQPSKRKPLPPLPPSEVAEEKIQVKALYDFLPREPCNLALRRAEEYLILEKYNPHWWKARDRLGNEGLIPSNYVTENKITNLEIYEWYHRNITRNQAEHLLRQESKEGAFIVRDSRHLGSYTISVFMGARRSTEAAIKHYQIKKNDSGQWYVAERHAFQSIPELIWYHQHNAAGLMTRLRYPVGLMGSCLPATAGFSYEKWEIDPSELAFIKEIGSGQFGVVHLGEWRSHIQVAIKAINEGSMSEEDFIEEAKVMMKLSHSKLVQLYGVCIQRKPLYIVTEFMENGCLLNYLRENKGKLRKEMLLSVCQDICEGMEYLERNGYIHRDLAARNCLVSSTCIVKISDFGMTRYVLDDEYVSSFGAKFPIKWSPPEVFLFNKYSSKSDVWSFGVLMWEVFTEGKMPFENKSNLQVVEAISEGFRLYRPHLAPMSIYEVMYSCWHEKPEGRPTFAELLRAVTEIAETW

SMILES	read-out	method	concentration	remaining binding
CN(C)c1nccc(-c2cnn3ncccc23)n1	binding		1 µM	100%
COc1cnc(Nc2cccc(S(N)(=O)=O)c2)nc1N1CCN(c2ccccc2)C(=O)C1	binding	competition with immobilised ligand	1 µM	100%
N[C@H]1CCN(c2nccc(-c3cnn4ncccc34)n2)C1	binding		1 µM	100%
C[C@H](NC(=O)c1cnc2n1[C@](C)(Cc1ccc(C#N)cc1)C(=O)N2c1cc(Cl)c(F)c(Cl)c1)C(=O)NC1(c2ccccn2)CC1	binding	competition with immobilised ligand	1 µM	90%
c1cnn2ncc(-c3ccnc(N4CCC45COC5)n3)c2c1	binding		1 µM	100%
O=C(c1ccc(Nc2ncc(Cl)c(-c3ccc(Cl)s3)n2)cc1)N1CCC(N2CCCC2)CC1	binding	competition with immobilised ligand	1 µM	80%
FC(F)(F)Oc1cccc(-c2cnc3ccc(-c4ccncc4)nn23)c1	binding	competition with immobilised ligand	5 µM	55%
CN(C)c1nccc(-c2cnc3ncccn23)n1	binding		1 µM	98%
COc1ncc2cc3ccccc3nc2c1C#N	binding	competition with immobilised ligand	5 µM	93%
O=C(Nc1c[nH]nc1C(=O)NC1CCNCC1)c1cc(F)cc(F)c1	binding	competition with immobilised ligand	1 µM	100%
CCc1ccccc1C(=O)Nc1n[nH]c2c(C)c(F)c(C3C(C#N)=C(C)N(C)C(C)=C3C#N)cc12	binding	competition with immobilised ligand	1 µM	84%
O=C(c1ccc(Nc2nccc(-c3cc4ccccc4s3)n2)cc1)N1CCC(N2CCCC2)CC1	binding	competition with immobilised ligand	1 µM	92%
COc1cnc(Nc2cccc(S(N)(=O)=O)c2)nc1N1CCN(c2ccccc2)CC1	binding	competition with immobilised ligand	1 µM	100%
C[C@@H](c1cccc(C#N)c1)n1cc(Cl)cc(C(N)=O)c1=N	binding	competition with immobilised ligand	1 µM	68%
Nc1ncc2c(n1)-c1c([nH]c3ccc(C#CC4CC4)cc13)CCCC2	binding	competition with immobilised ligand	1 µM	99%
CN(CCCC(F)(F)F)c1nccc(-c2cnn3ncccc23)n1	binding		1 µM	87%
CCS(=O)(=O)c1cc2cc(C[C@@](O)(CC(C)(C)c3ccc(F)cc3C(N)=O)C(F)(F)F)[nH]c2cn1	cell-free assay	competition with immobilised ligand	1 µM	97%
O=C(NCCCN1CCOCC1)c1ccc(Nc2nccc(-c3cc4ccccc4s3)n2)cc1	binding	competition with immobilised ligand	1 µM	86%
Cc1cc(-n2nc(Cc3cc(F)cc(C(F)(F)F)c3)nc2C)ccc1C(N)=O	binding	competition with immobilised ligand	1 µM	84%
COc1ccnn2ncc(-c3ccnc(N(C)C)n3)c12	binding		1 µM	100%
CC(=O)c1c(NS(C)(=O)=O)c2cc(-c3ccc(Cl)cc3)c(-c3ccc(Cl)cc3Cl)nc2n(C)c1=O	cell-free assay	competition with immobilised ligand	1 µM	100%
C[C@@H]1CCN(c2nccc(-c3cnn4ncccc34)n2)C1	binding		1 µM	100%
